The term AUC(0-t) denotes the area under the concentration-time curve up to a stated or last time point. For orientation: Cmax means the maximum level reached in the sampled fluid or tissue. In general, inhibition in vivo refers to the percentage by which the read-out fell short of the control. The fraction unbound is the share of the substance not bound to proteins or other matrix.

A short description of series [1]: AUC (0 to 24 hrs) in cynomolgus monkey at 3 mg/kg, po by LC-MS/MS analysis. In kind it is ADME, organism-based, Macaca fascicularis. The arrangement: time < 24 hr, dose 3 mg/kg, route oral. As to conditions: in vivo. The essentials:
(§1)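 Sprague Dawley rats, Beagle dogs and Cynomolgus monkeys were dosed IV at 1 mg/kg (rat, dog) or 0.91 mpk (monkey) in 5% Solutol/5% EtOH in saline. Oral/nasogastric dosing was 3 mpk in 1.0% CMC/0.25% PS80/0.05% antifoam in purified water. Samples were processed to plasma and analysed by LC-MS/MS; values are mean ± SD, N=2-3.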

A short description of series [2]: Cmax in cynomolgus monkey at 3 mg/kg, po by LC-MS/MS analysis. In kind it is ADME, organism-based, Macaca fascicularis. Also noted: dose 3 mg/kg, route oral. As to conditions: in vivo. The essentials: as §1
The test system of series [3] is Mus musculus. The series is described as follows: Antidyslipidemic activity in western-diet fed mouse expressing LDL-receptor (-/-) assessed as decrease in low density lipoprotein level at 10 mg/kg qd for a week administered via gavage by FPLC analysis. It counts as functional. As to conditions: po. The essentials: (§2)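 LDLR null male mice, six per group, were dosed by gavage once daily for one week (vehicle 5% Solutol, 5% EtOH, 1% wt/v CMC; 5 mL/kg). Serum was collected by cardiac puncture on day 7 under CO2 anaesthesia. Pooled serum from each treatment group was fractionated by FPLC to quantify VLDL and LDL.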

Series [4] concerns Rattus norvegicus. The series is described as follows: Antidyslipidemic activity in ZDF rat assessed as HDL level at 3 mg/kg for 9 days by FPLC analysis (reference value: 48.3 mg/dL). It counts as functional, Zucker.
A short description of series [5]: Terminal half life in beagle dog at 3 mg/kg, po by LC-MS/MS analysis. As to conditions: in vivo, read-out: beta t1/2 (converted). It counts as ADME, organism-based, Canis lupus familiaris. The essentials: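 Oral/nasogastric dosing at 3 mpk in 1.0% CMC/0.25% PS80/0.05% antifoam in purified water. Plasma samples collected and analyzed by LC-MS/MS; parameters reported as mean ± SD, N=2-3.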

Series [6] relates to Mus musculus. The series can be described thus: Antidyslipidemic activity in western-diet fed mouse expressing LDL-receptor (-/-) assessed as decrease in total cholesterol level at 3 mg/kg qd for a week administered via gavage […]. It counts as functional. As to conditions: po. The essentials: (§3)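 Male LDLR null mice, six per group, were gavaged once daily for one week with compound (in situ sodium salt) or vehicle (5% Solutol, 5% EtOH, 1% wt/v CMC) at 5 mL/kg. On day 7 they were bled by cardiac puncture under CO2 anaesthesia. Serum cholesterol and triglycerides were measured enzymatically on a clinical chemistry analyser (mean ± SD, n=6). ED50 was obtained by nonlinear regression.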

In series [7] the test system is Mus musculus. The series can be described thus: Antidyslipidemic activity in western-diet fed mouse expressing LDL-receptor (-/-) assessed as decrease in total cholesterol level at 1 mg/kg qd for a week administered via gavage […]. In kind it is functional. As to conditions: po. The essentials:
as §3

The test system of series [8] is Mus musculus. The series is described as follows: Antidyslipidemic activity in western-diet fed mouse expressing LDL-receptor (-/-) assessed as decrease in low density lipoprotein level at 3 mg/kg qd for a week administered via gavage by FPLC analysis. In kind it is functional. As to conditions: po. In short, it runs like this:
as §2

Series [9] can be described thus: Fraction unbound in rat plasma. In kind it is ADME, cell-free.
The subject of series [10] is Mus musculus. The series is described as follows: Antidyslipidemic activity in western-diet fed mouse expressing LDL-receptor (-/-) assessed as decrease in low density lipoprotein level at 1 mg/kg qd for a week administered via gavage by FPLC analysis. In kind it is functional. The note with it: po. The essentials: as §2
The test system of series [11] is Mus musculus. The series can be described thus: Antidyslipidemic activity in western-diet fed mouse expressing LDL-receptor (-/-) assessed as decrease in total cholesterol level administered once daily for a week via gavage […]. In kind it is functional. As to conditions: po. In short, it runs like this:
as §3

Series [12] deals with Rattus norvegicus. The series can be described thus: Antidyslipidemic activity in ZDF rat assessed as LDL/IgHDL level at 10 mg/kg cotreated with 0.3 mg/kg rosiglitazone for 9 days by FPLC analysis (reference value: 17.8 mg/dL). It counts as functional, Zucker.

On to `Cn1cc(C(=O)O)c2ccc(N3CCC(OCc4c(-c5c(Cl)cccc5Cl)noc4C4CC4)CC3)cc21` [TERN-101], for which the AUC(0-t) at 24 h in [1] amounted to 1.81 µg·h/mL. In series [2], this molecule gave a Cmax of 0.221 µg/mL. Besides, in the series on Mus musculus [3], the inhibition in vivo at 10 mg/kg stood at 50%. Also, the values for the Activity with Rattus norvegicus [4] and in the series with Rattus norvegicus [12] were 62.5 mg/dL and 20.3 mg/dL, respectively. Also, in [5], the half-life was 7 h. Further, the inhibition in vivo at 3 mg/kg in the series on Mus musculus [6] was 57%; with Mus musculus [8], 15%. Moreover, the inhibition in vivo at 1 mg/kg in the series with Mus musculus [7] is 37%; in the series on Mus musculus [10], 1%. The same molecule yielded a fraction unbound in series [9] of 0.02. In addition, in the series with Mus musculus [11], the ED50 was 2 mg/kg.

The values are drawn from ChEMBL document CHEMBL3745677, “Discovery of 6-(4-{[5-Cyclopropyl-3-(2,6-dichlorophenyl)isoxazol-4-yl]methoxy}piperidin-1-yl)-1-methyl-1H-indole-3-carboxylic Acid: A Novel FXR Agonist for the Treatment of Dyslipidemia” (J Med Chem, 2015).
